Bioassay records as filed in PubChem.
Sampled rows, rich in hits. Any-hit rate of the full collection: about 2%.
HIF activator: HIF pathway transcriptional activation; activation, % at 7.5 µM (by protocol); hit rate 0.32% among 300,000; U2OS HRE-luciferase reporter, luminescence; normalized: DMSO 0%, desferrioxamine 100%; AID 1910;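 active = mean activation of at least 10% of the iron chelator positive control signal, with at least half of replicates also reaching 10%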
LMP1 NFkB inh: reduces LMP1-driven NF-kappaB luciferase signal. LMP1-induced NF-kappaB luciferase reporter cells, luminescence. inhibition, % at 12.5 µM. hit rate 0.69% among 350,000; in the data active = inhibition above about 41%;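 also: 0% = neutral control wells and 100% = reference inhibitor control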
NR2E3 ag-1: NR2E3 (human) agonism; inhibition of corepressor binding, % at 4.78 µM; GST-NR2E3/biotin-RetCOR TR-FRET, 1536-well; AID 2300; Q9Y5X4; hit rate 0.12% among 320,000;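 active = percent inhibition above the cutoff of mean plus 3 SD of all tested compounds, set per screening campaign, cut at about 20% in these data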;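 also: 0% = DMSO wells and 100% = biotin wells as full block of FRET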
Target sequence (Q9Y5X4 whole entry, looked up): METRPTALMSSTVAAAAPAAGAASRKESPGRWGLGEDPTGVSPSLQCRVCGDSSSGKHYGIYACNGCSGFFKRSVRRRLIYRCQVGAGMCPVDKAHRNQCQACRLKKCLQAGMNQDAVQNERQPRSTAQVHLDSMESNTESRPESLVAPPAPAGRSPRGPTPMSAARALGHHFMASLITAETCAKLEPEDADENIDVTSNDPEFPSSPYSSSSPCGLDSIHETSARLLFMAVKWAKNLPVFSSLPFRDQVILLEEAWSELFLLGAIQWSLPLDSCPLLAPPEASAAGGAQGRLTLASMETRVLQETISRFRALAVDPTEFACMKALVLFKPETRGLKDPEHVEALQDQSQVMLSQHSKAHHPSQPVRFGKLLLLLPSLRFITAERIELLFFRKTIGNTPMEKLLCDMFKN
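Assay system: NR2E3–RetCOR corepressor complex. Quantity: 1.35 nM GST-NR2E3. Buffer or medium: pH 7.5 Tris-based buffer. Reagent: biotinylated RetCOR corepressor at 7 nM final. Schedule: 5 h at 4 °C. Detection: TR-FRET, emission read at 617 and 671 nm. Replicates: one well per compound, singlicate testing.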
TROY signal inh: blocks TROY-dependent signaling in reporter cells; Q293 LMP1-TROYcd NF-kB luciferase reporter, 4 h; inhibition, % at 10 µM; hit rate 0.98% among 360,000; AID 1347056;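 active = compounds whose plate-normalised and pattern-corrected inhibition of the luciferase reporter signal at the single screening dose is 50% or more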
NR2E3 ag-2: activates human NR2E3 receptor; Q9Y5X4; CHO-S Gal4-NCOR/VP16-NR2E3 two-hybrid, luciferase; inhibition of corepressor binding, % at 3.98 µM; hit rate 0.35% among 360,000; AID 602229;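 active = inhibition above the mean of all tested compounds plus 3 SD, cut at about 70% in these data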;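 also: 0% = DMSO with NR2E3 transfected cells and 100% = cells lacking NR2E3 construct; higher means lower luciferase signal from less NR2E3 corepressor binding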
NR2E3 ag conf: confirmation of human NR2E3 agonists | shares compounds with NR2E3 ag-2 | inhibition, % at 3.98 µM | hit rate 51% among 2,300 | AID 624378 | CHO-S mammalian two-hybrid NR2E3-NCOR, luciferase luminescence;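 active = average inhibition above a cutoff equal to the mean inhibition of all tested compounds plus one SD, cut at about 70% in these data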;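 also: 0% = DMSO in NR2E3 cells and 100% = DMSO in cells lacking NR2E3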
VP16 counter: GAL4-VP16 reporter inhibition in NR2E3 agonist counterscreen | shares compounds with NR2E3 ag-2 | CHO-S GAL4-VP16 luciferase reporter, luminescence | inhibition, % at 3.98 µM | hit rate 29% among 2,300 | AID 624379;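 active = mean inhibition above a cutoff equal to the average over all tested compounds plus one standard deviation, cut at about 70% in these data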;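 also: luciferase from a UAS reporter driven by GAL4-VP16 transactivation; 0% = DMSO with VP16-transfected cells and 100% = DMSO with cells lacking VP16; higher means less reporter light so more repression of VP16 activity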
Starred values were filed as active, the others as inactive; nt = not tested or not shown.

SMILES	HIF activator	LMP1 NFkB inh	NR2E3 ag-1	TROY signal inh	NR2E3 ag-2	NR2E3 ag conf	VP16 counter
CC(=O)c1cccc(NC(=O)c2cccc(NC(=O)c3ccco3)c2)c1	-1	-3	6	-5	20	nt	nt
CCc1ccc(N2CC(C(=O)Nc3cccc(S(=O)(=O)N4CCCC4)c3)CC2=O)cc1 (stereo not drawn)	0	9	3	5	13	nt	nt
CCCN(CC(=O)Nc1ccc(F)c(F)c1F)C(=O)Cn1c(=O)cnc2ccccc21	0	9	2	-6	4	nt	nt
S=C(NCCc1ccccc1)Nc1cccc2cnccc12	0	24	1	36	74*	91*	79*
CC(C)(C)c1ccc(CC(=O)N2CCC2(C)C(=O)Nc2ccc3[nH]ncc3c2)cc1 (stereo not drawn)	nt	nt	nt	7	57	37	45
Cc1ccc(S(=O)(=O)N2[C@@H](c3ccc(Cl)cc3)C(C(=O)O)=CC[C@H]2c2ccc(C(C)C)cc2)cc1	nt	6	1	49	70	87*	48
CC(C)(C)C(=O)Nc1ccc(NC(=O)c2ccco2)nc1	-5	81*	2	85*	88*	65	40
CCOc1ccc2nc(NC(=O)C3CCN(c4cnccn4)CC3)sc2c1	0	4	0	-14	53	54	11
S=C(NCc1ccccc1)Nc1cccc2cnccc12	0	20	-1	42	66	78*	60
Cc1cc(C)c(C(=O)/C=C/c2ccc3c(c2)OCO3)c(=O)[nH]1	0	34	1	27	7	nt	nt
Cc1ccn2c(Nc3ccccc3)c(-c3ccccn3)nc2c1	9	59*	-2	1	68	91*	64
O=C(NC(=S)N1CCN(c2nc(-c3ccccc3)cs2)CC1)c1cncc(Br)c1	-1	0	0	1	62	40	39
CN(Cc1cccs1)C(=O)COC(=O)CNC(N)=O	0	-7	4	4	-13	nt	nt
COc1cccc(C(NC(C)=O)c2nc(-c3cccc(C#N)c3)cs2)c1 (stereo not drawn)	nt	nt	nt	-3	-18	nt	nt
NC(=O)CC(NC(=O)Cc1ccc(Cl)cc1)c1ccc(NC2CC3CCC2C3)c([N+](=O)[O-])c1 (stereo not drawn)	-1	5	3	-21	98*	-21	-7
CCOC(CN=c1nc(N(C)C)ss1)OCC	nt	1	nt	8	89*	17	3
Cc1cc(C)c(CN2CCN(C(=O)Cn3cnc4c(OCc5ccccc5)ncnc43)CC2)c(C)c1	nt	33	nt	33	71*	67	56
COc1ccc(CCNc2nc(-c3ccccn3)cs2)cc1OC	1	18	-1	-13	68	10	-40
CSc1ccccc1CNc1nc(NCC2CC2)nc2ccsc12	nt	nt	nt	52*	72*	60	47
CN(C)c1cc2c3ccccc3n(C)c2cc1N	nt	3	nt	-11	-4	nt	nt
CC(=O)c1ccc(S(=O)(=O)N2CCN(c3ccnc4cc(Cl)ccc34)CC2)cc1	nt	11	nt	25	59	62	54
CCCCC(=O)N/N=C/c1ccc(Sc2cccc3cccnc23)o1	0	-4	-1	-9	86*	-33	-18
COc1ccc(C(C)(O)c2nc(-c3cnc4ccccc4c3)cs2)cc1 (stereo not drawn)	nt	nt	nt	-10	8	nt	nt
CC(C)(C)c1ccc(C(=O)O/N=C(\N)c2ccccn2)cc1	-2	74*	6	89*	106*	89*	76*
COc1ccccc1CNc1nc(Nc2ccc(C)cc2C)c2sccc2n1	nt	nt	nt	29	59	65	52
SMILES	HIF activator	LMP1 NFkB inh	NR2E3 ag-1	TROY signal inh	NR2E3 ag-2	NR2E3 ag conf	VP16 counter
Cc1nnnn1/C(=C\c1ccccc1)C(=O)OCC(=O)Nc1cccc(S(=O)(=O)N(C)C)c1	nt	-25	6	26	39	nt	nt
CCN(CC)S(=O)(=O)c1ccc(S(=O)(=O)Nc2c(C)nn(C)c2C)cc1	3	11	1	-12	53	43	53
CC1(C(=O)Nc2ccccc2)CCN1C(=O)Cc1ccc(-c2ccccc2)cc1 (stereo not drawn)	nt	nt	nt	16	53	46	33
Clc1c(Cl)c(Cl)c2n[nH]nc2c1Cl	0	-1	-4	60*	64	96*	81*
COCC(=O)Oc1cc(-c2ccc(C)cc2C)c(OC(=O)COC)c(-c2ccc(C)cc2C)c1	nt	-40	nt	0	69	24	8
COc1cccc(OC)c1C(=O)Nc1cc(C)nn1-c1nc2ccccc2[nH]1	1	18	2	30	10	nt	nt
Cc1ccc(-c2nnc(SCC(=O)NCC3CCCO3)nc2-c2ccc(C)cc2)cc1 (stereo not drawn)	nt	-1	nt	2	-42	nt	nt
Cc1cc(=O)c2c(N(C)C)cccc2[nH]1	nt	-2	nt	7	-26	nt	nt
CCCOc1ccc(CSc2nc3ccccc3[nH]2)cc1	3	7	5	14	74*	74*	44
CC(C)(NO)/C(=N/O)c1ccc(Br)cc1	0	9	2	-8	48	13	-9
O=C1C=C(c2ccccc2)C[C@@H](c2ccc3c(c2)OCO3)C1	nt	4	-1	0	-11	nt	nt
Cc1ccc(OCc2ccc(C(=O)Nc3c(C)nn(Cc4c(F)c(F)c(F)c(F)c4F)c3C)o2)c([N+](=O)[O-])c1	nt	4	-3	13	51	40	53
CC(=O)N(CCCNC(=O)c1ccccc1)C(=O)c1ccccc1	-1	6	4	-10	0	nt	nt
Cc1nn2c(=O)cc(CSCC(=O)Nc3ccccc3Cl)nc2s1	1	1	-1	5	3	nt	nt
CC(C)(C)[C@H]1C=C(C(=O)Nc2ccccc2)O[C@@H](OCCCCO)C1	-5	6	0	84*	65	-3	-48
O=C(OCC(=O)N1CCC(Cc2ccccc2)CC1)c1cncc(Br)c1	nt	3	nt	-1	13	nt	nt
CSc1ccc(CN(C)C(=O)c2ccc(S(=O)(=O)Nc3c(C)n(C)n(-c4ccccc4)c3=O)cc2)cc1	nt	-3	nt	-14	12	nt	nt
CC(O)(c1cccnc1)c1nc(-c2cccc(F)c2)cs1 (stereo not drawn)	nt	nt	nt	6	-4	nt	nt
O=C(CCN=C1NS(=O)(=O)c2ccccc21)OCc1cccc(Cl)c1	0	-4	1	-9	33	nt	nt
C=CCNc1ncnc2c1ncn2[C@H]1CN(Cc2cc(OC)c(OC)c(OC)c2)C[C@@H](CO)O1	nt	nt	nt	4	17	nt	nt
CCc1cccc(NS(=O)(=O)c2ccc3c(c2)n(C)c(=O)n3C)c1	1	11	-1	0	64	58	44
CCCS(=O)(=O)NC(=O)C1(C)CCN(C(=O)c2cccc(OC(F)(F)F)c2)C1 (stereo not drawn)	nt	nt	nt	6	-31	nt	nt
